Laboratory results reported in ChEMBL document CHEMBL1795211, “Evaluation of NTF1836 as an inhibitor of the mycothiol biosynthetic enzyme MshC in growing and non-replicating Mycobacterium tuberculosis” (Bioorg Med Chem, 2011).
Values after ≈ are worked out from the molar mass of the structure shown. Active and inactive are the calls of the source. No cut-off for these calls is given here.

Assays:
[1] = target: T1, L-cysteine:1D-myo-inositol 2-amino-2-deoxy-alpha-D-glucopyranoside ligase (Mycobacterium tuberculosis, UniProt P9WJM9); test: Inhibition of Mycobacterium tuberculosis recombinant MshC assessed as production of Cys-GlcN-Ins from cysteine by HPLC based fluorescence assay
T1 sequence (P9WJM9 whole entry): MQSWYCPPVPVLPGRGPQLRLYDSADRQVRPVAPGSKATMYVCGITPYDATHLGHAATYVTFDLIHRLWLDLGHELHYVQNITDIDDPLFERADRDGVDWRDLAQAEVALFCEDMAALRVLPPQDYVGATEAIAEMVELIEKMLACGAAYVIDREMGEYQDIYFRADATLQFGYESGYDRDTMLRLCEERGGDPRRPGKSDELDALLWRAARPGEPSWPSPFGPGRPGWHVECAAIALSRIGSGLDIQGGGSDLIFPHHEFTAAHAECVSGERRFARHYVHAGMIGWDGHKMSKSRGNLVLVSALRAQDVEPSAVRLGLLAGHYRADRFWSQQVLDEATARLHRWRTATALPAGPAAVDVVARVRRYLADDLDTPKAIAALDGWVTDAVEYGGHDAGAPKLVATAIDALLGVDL

Vero = test: Cytotoxicity against african green monkey Vero cells assessed as cell viability after 48 hrs by neutral red assay; assay type: cell-based; conditions: chlorocebus sabaeus
[2] = Antimycobacterial activity against mid-log phase of Mycobacterium tuberculosis Erdman ATCC 35801 after 7 days by 96 well plate assay; assay type: functional, Mycobacterium tuberculosis str. Erdman; conditions: ATCC 35801, 168 h
[3] = test system: Mycobacterium tuberculosis str. Erdman; test: Antimycobacterial activity against mid-log phase of Mycobacterium tuberculosis Erdman ATCC 35801 assessed as growth inhibition after 7 days by 96 well plate assay; assay type: functional
[4] = Antimycobacterial activity against non-replicating Mycobacterium tuberculosis Erdman ATCC 35801 nutrient starvation model assessed as reduction viability at 90 uM after 15 days by 96 well plate assay; assay type: functional, Mycobacterium tuberculosis str. Erdman
How it was run: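 Non-replicating Erdman from nutrient starvation in PBS + 0.05% Tween 80 for 6 weeks; compound dilutions then added and incubation continued 15 d; viable counts by plating serial dilutions on 7H9 agar with OADC; duplicate samples.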

[5] = Antimycobacterial activity against mid-log phase of Mycobacterium tuberculosis Erdman ATCC 35801 assessed as reduction of viability at 20 uM after 7 days by 96 well plate assay; assay type: functional, Mycobacterium tuberculosis str. Erdman
[6] = test system: Mycobacterium tuberculosis str. Erdman; test: Antimycobacterial activity against mid-log phase of Mycobacterium tuberculosis Erdman ATCC 35801 assessed as growth inhibition by measuring change on optical density at 600 nm at 30 to 50 uM after 7 days; assay type: functional
How it was run: (§1)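 Mid-log Erdman in 7H9 + ADS adjusted to OD600 0.08; 8 mL aliquots with 10–75 µM compound (from DMSO stock) in vented flasks, 7 d at 37 °C; duplicates with DMSO-matched control; growth read as 7-day change in OD600.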

[7] = Antimycobacterial activity against mid-log phase of Mycobacterium tuberculosis Erdman ATCC 35801 assessed as reduction of viability at 50 to 75 uM after 7 days by 96 well plate assay relative to control; assay type: functional, Mycobacterium tuberculosis str. Erdman
[8] = test system: Mycobacterium tuberculosis str. Erdman; test: Antimycobacterial activity against mid-log phase of Mycobacterium tuberculosis Erdman ATCC 35801 assessed as growth inhibition by measuring change on optical density at 600 nm after 7 days; assay type: functional; how it was run: as §1
[9] = target: T2, L-cysteine:1D-myo-inositol 2-amino-2-deoxy-alpha-D-glucopyranoside ligase (Mycobacterium tuberculosis) (UniProt P9WJM9); test: Inhibition of MshC in Mycobacterium tuberculosis Erdman ATCC 35801 assessed as reduction of Cys-GlcN-Ins accumulation at 10 to 80 uM after 7 days by HPLC based fluorescence assay; conditions: Mycobacterium tuberculosis str. Erdman
T2 sequence (whole entry): T1 sequence (P9WJM9 whole entry)

[10] = test system: Mycobacterium tuberculosis; test: Antimycobacterial activity against mid-log phase of Mycobacterium tuberculosis CDC1551 isolated from patient after 7 days by 96 well plate assay; assay type: functional; conditions: CDC1551, 168 h

With `CC1CCCN(CCCNC(=O)c2ccc3c(c2)N(Cc2ccccc2F)C(=O)c2ccccc2S3(=O)=O)C1` (configuration not stated) as the compound, how does the IC50 [1] read?
Its IC50 is 800 µM.

Which IC50 [1] does the source give for `O=C(NCCCN1CCOCC1)c1ccc2c(c1)N(Cc1cccc(Cl)c1)C(=O)c1ccccc1S2` here?
The IC50 was 800 µM.

With `CN(CCCNC(=O)c1ccc2c(c1)N(Cc1cccc(Cl)c1)C(=O)c1ccccc1S2)C1CCCCC1` as the compound, how does the IC50 [1] read?
Its IC50 is 280 µM.

With `O=C(NCCCN1CCOCC1)c1ccc2c(c1)N(Cc1cccc(Cl)c1)C(=O)c1ccccc1S2(=O)=O` as the compound, how does the IC50 [1] read?
Its IC50 is 3000 µM.

Which cytotoxic concentration (Vero) does the source give for `O=C(NCCCN1CCCC1)c1ccc2c(c1)N(Cc1cccc(Cl)c1)C(=O)c1ccccc1S2` here?
Its cytotoxic concentration is 50 µM.

And the MIC95 [2]?
Its MIC95 is 55 µM (≈ 27.8 µg/mL).

What about the IC50 [1] of the same compound?
Its IC50 is 130 µM.

With `O=C(NCC1CCCN1)c1ccc2c(c1)N(Cc1cccc(Cl)c1)C(=O)c1ccccc1S2(=O)=O` (configuration not stated) as the compound, how does the IC50 [1] read?
Its IC50 is 2500 µM.

For `CN(CCCNC(=O)c1ccc2c(c1)N(Cc1ccccc1)C(=O)c1ccccc1S2(=O)=O)C1CCCCC1`, which IC50 [1] is on record?
Its IC50 is 500 µM.

For `CN(CCCNC(=O)c1ccc2c(c1)N(Cc1ccc(Cl)cc1)C(=O)c1ccccc1S2(=O)=O)C1CCCCC1`, which IC50 [1] is on record?
Its IC50 is 330 µM.

Which IC50 [1] does the source give for `Cc1ccc(CN2C(=O)c3ccccc3S(=O)(=O)c3ccc(C(=O)NCCCN4CCCC4)cc32)c(C)c1` here?
Its IC50 is 1400 µM.

For `Cc1ccc(CN2C(=O)c3ccccc3S(=O)(=O)c3ccc(C(=O)NCCCN4CCOCC4)cc32)c(C)c1`, which IC50 [1] is on record?
Its IC50 is > 3000 µM.

For `O=C(NCCCN1CCOCC1)c1ccc2c(c1)N(Cc1cccc(Cl)c1)C(=O)c1ccccc1[S+]2[O-]` (racemic), which IC50 [1] is on record?
Its IC50 is 500 µM.

Which cytotoxic concentration (Vero) does the source give for `O=C(NCCCN1CCCC1)c1ccc2c(c1)N(Cc1cccc(Cl)c1)C(=O)c1ccccc1[S+]2[O-]` (racemic) here?
The cytotoxic concentration was 50 µM.

And the MIC95 [2]?
The MIC95 was 55 µM (≈ 28.7 µg/mL).

What about the IC50 [1] of the same compound?
The IC50 was 100 µM.

Which IC50 [1] does the source give for `CCCCN(C)CCCNC(=O)c1ccc2c(c1)N(Cc1cccc(Cl)c1)C(=O)c1ccccc1[S+]2[O-]` (racemic) here?
Its IC50 is 110 µM.

For `CN(CCCNC(=O)c1ccc2c(c1)N(Cc1cccc(Cl)c1)C(=O)c1ccccc1[S+]2[O-])C1CCCCC1` (racemic), which cytotoxic concentration (Vero) is on record?
The cytotoxic concentration was 50 µM.

What about the “growth inhibition (GI)” value [3] of the same compound?
The value was “Dose-dependent effect”.

What about the Activity [4] of the same compound?
Its Activity is 99%.

What about the Activity [5] of the same compound?
Its Activity is 50%.

And the growth inhibition (GI) [6]?
Its growth inhibition (GI) is 50%.

What about the Activity [7] of the same compound?
Its Activity is 97%.

What about the MIC95 [2] of the same compound?
The MIC95 was 28 µM (≈ 15.8 µg/mL).

And the IC50 [1]?
Its IC50 is 85 µM.

What about the “growth inhibition (GI)” value [8] of the same compound?
The value was “Dose-dependent effect”.

What about the inhibition [9] of the same compound?
Its inhibition is “Active”.

Which IC50 [1] does the source give for `O=C(NCCCSC1CCCCC1)c1ccc2c(c1)N(Cc1cccc(Cl)c1)C(=O)c1ccccc1[S+]2[O-]` (racemic) here?
Its IC50 is ≥ 1000 µM.

For `CC1CC(C)CN(CCCNC(=O)c2ccc3c(c2)N(Cc2cccc(Cl)c2)C(=O)c2ccccc2[S+]3[O-])C1` (racemic), which IC50 [1] is on record?
The IC50 was 500 µM.

What does the source list for `CCC1CCCCN1CCCNC(=O)c1ccc2c(c1)N(Cc1cccc(Cl)c1)C(=O)c1ccccc1[S+]2[O-]` (racemic)?
cytotoxic concentration (Vero): 100 µM; MIC95 [2]: 55 µM (≈ 31 µg/mL); MIC95 [10]: 32 µM (≈ 18.1 µg/mL); IC50 [1]: 80 µM

Which results are given for `CC1CCCN(CCCNC(=O)c2ccc3c(c2)N(Cc2cccc(Cl)c2)C(=O)c2ccccc2[S+]3[O-])C1` (racemic)?
cytotoxic concentration (Vero): 100 µM; MIC95 [2]: 55 µM (≈ 30.3 µg/mL)

For `O=C(NCCN1CCCCCC1)c1ccc2c(c1)N(Cc1cccc(Cl)c1)C(=O)c1ccccc1[S+]2[O-]` (racemic), which cytotoxic concentration (Vero) is on record?
The cytotoxic concentration was 100 µM.

And the MIC95 [2]?
The MIC95 was 28 µM (≈ 15 µg/mL).

What about the IC50 [1] of the same compound?
Its IC50 is 100 µM.

For `CCCN(CCC)CCCNC(=O)c1ccc2c(c1)N(Cc1cccc(Cl)c1)C(=O)c1ccccc1[S+]2[O-]` (racemic), which IC50 [1] is on record?
Its IC50 is 100 µM.

Which IC50 [1] does the source give for `CN(CCCNC(=O)c1ccc2c(c1)N(Cc1ccccc1)C(=O)c1ccccc1[S+]2[O-])C1CCCCC1` (racemic) here?
The IC50 was 300 µM.

For `CCN1C(=O)c2ccccc2[S+]([O-])c2ccc(C(=O)NCCCN3CCCCCC3)cc21` (racemic), which IC50 [1] is on record?
Its IC50 is ≥ 3000 µM.

For `CN(C)CCCNC(=O)c1ccc2c(c1)N(Cc1ccc(Cl)cc1)C(=O)c1ccccc1[S+]2[O-]` (racemic), which IC50 [1] is on record?
The IC50 was 340 µM.

With `CN(CCCNC(=O)c1ccc2c(c1)N(Cc1ccc(F)cc1)C(=O)c1ccccc1[S+]2[O-])C1CCCCC1` (racemic) as the compound, how does the IC50 [1] read?
Its IC50 is > 3000 µM.

For `CC1CC(C)CN(CCCNC(=O)c2ccc3c(c2)N(Cc2ccccc2F)C(=O)c2ccccc2[S+]3[O-])C1` (racemic), which IC50 [1] is on record?
The IC50 was > 3000 µM.

For `Cc1ccc(CN2C(=O)c3ccccc3[S+]([O-])c3ccc(C(=O)NCCCN(C)C4CCCCC4)cc32)c(C)c1` (racemic), which IC50 [1] is on record?
Its IC50 is 2000 µM.

With `CCN(CC)CCCNC(=O)c1ccc2c(c1)N(Cc1ccc(C)cc1C)C(=O)c1ccccc1[S+]2[O-]` (racemic) as the compound, how does the IC50 [1] read?
The IC50 was > 3000 µM.

With `CO[C@H]1/C=C/O[C@@]2(C)Oc3c(C)c(O)c4c(O)c(c(/C=N/N5CCN(C)CC5)c(O)c4c3C2=O)NC(=O)/C(C)=C\C=C\[C@H](C)[C@H](O)[C@@H](C)[C@@H](O)[C@@H](C)[C@H](OC(C)=O)[C@@H]1C` [RIFAMPIN] as the compound, how does the MIC95 [2] read?
Its MIC95 is 0.24 µM (≈ 0.198 µg/mL).
